Measurements collected from several papers.
Compare with care: the assays were run in different laboratories.
DDB1: DNA damage-binding protein 1 (DDB1, Homo sapiens, UniProt Q16531)
EPHX2: Bifunctional epoxide hydrolase 2 (EPHX2, Homo sapiens, UniProt P34913)
Maoa: Amine oxidase [flavin-containing] A (Maoa, Mus musculus, UniProt Q64133)

The IC50 of `CNC(=O)c1ccc(-c2cnn3ccc(C(=O)N(C)c4ccc(Cl)c(C(=O)O)c4)cc23)cc1` is reported as > 30 µM (Tyrosine-protein kinase JAK2 (JAK2, Homo sapiens, UniProt O60674); enzyme activity, inhibitor).
With `CC[C@H](C)[C@H](NC(=O)[C@H](CCCCN)NC(=O)[C@@H](NC(=O)[C@H](CCCNC(=N)N)NC(=O)[C@H](CCC(=O)O)NC(=O)[C@H](CC(C)C)NC(=O)[C@H](CCC(N)=O)NC(=O)[C@H](CCCCN)NC(=O)[C@H](CC(C)C)NC(=O)[C@@H](NC(=O)[C@H](Cc1c[nH]cn1)NC(=O)[C@H](CCC(=O)O)NC(=O)[C@@H](N)CCCNC(=N)N)C(C)C)C(C)C)C(=O)N[C@@H](CO)C(=O)NCC(=O)N[C@@H](CCC(N)=O)C(=O)N[C@@H](CC(C)C)C(=O)N[C@@H](CO)C(=O)N1CCC[C@H]1C(=O)N[C@@H](CCCNC(=N)N)C(=O)N[C@@H](CC(C)C)C(=O)N[C@@H](Cc1ccccc1)C(=O)N[C@@H](CCCNC(=N)N)C(=O)N[C@@H](CCCCN)C(=O)N[C@@H](CC(C)C)C(=O)N1CCC[C@H]1C(=O)N1CCC[C@H]1C(=O)N[C@@H](CCCNC(=N)N)C(=O)N[C@H](C(=O)N[C@@H](CS)C(=O)N[C@H](C(=O)N[C@@H](CO)C(=O)O)C(C)C)C(C)C` the IC50 was 0.058 µM (DDB1; cell-free assay, FP; pH 7.5).
`C[S+]([O-])CCCN=C=S` (stereo not shown) gave an IC50 of 20.2 µM (EPHX2; enzyme activity, inhibitor, fluorescence).
For `COC(=O)c1cc(N(C)C(=O)c2ccn3ncc(-c4ccc(C(=O)O)cc4)c3c2)ccc1Cl`, the IC50 was > 30 µM (Proto-oncogene tyrosine-protein kinase receptor Ret (RET, Homo sapiens, UniProt P07949); enzyme activity, inhibitor).
The IC50 of `S=C=NCCc1ccccc1` is reported as 7.5 µM (EPHX2; enzyme activity, inhibitor, fluorescence).
With `Cc1ccc(F)c(CNS(=O)(=O)c2cccc3cccnc23)c1` the IC50 was 2.74 µM (Maoa; enzyme activity, inhibitor, fluorescence).
`CC[C@H](C)[C@H](NC(=O)[C@H](CO)NC(=O)[C@H](CCC(N)=O)NC(=O)CNC(=O)[C@H](CC(C)C)NC(=O)[C@H](CO)NC(=O)[C@H](CO)NC(=O)[C@H](CCCCN)NC(=O)[C@H](Cc1ccc(O)cc1)NC(=O)[C@@H](NC(=O)[C@H](Cc1ccc(O)cc1)NC(=O)[C@H](Cc1c[nH]cn1)NC(=O)[C@H](CC(C)C)NC(=O)[C@@H](NC(=O)[C@H](CO)NC(=O)[C@@H](NC(=O)[C@H](CCC(N)=O)NC(=O)CN)[C@@H](C)O)[C@@H](C)CC)[C@@H](C)CC)C(=O)N[C@@H](Cc1c[nH]cn1)C(=O)N[C@@H](C)C(=O)N[C@@H](CCC(N)=O)C(=O)N[C@@H](CC(C)C)C(=O)N[C@@H](CCCNC(=N)N)C(=O)N[C@@H](CCC(N)=O)C(=O)N[C@@H](CS)C(=O)N[C@@H](CC(C)C)C(=O)NCC(=O)NCC(=O)NCC(=O)NCC(=O)O` has an IC50 of 0.867 µM (DDB1; cell-free assay, FP; pH 7.5).
The Kd of `O=C(C=Cc1ccccc1)Nc1cc(-c2ccnc(N3CCC(O)CC3)c2)ccn1` is reported as 1.63 µM (Estrogen receptor beta (ESR2, Homo sapiens, UniProt Q92731); binding, SPR).
With `CC[C@H](C)[C@@H]1NC(=O)[C@H](CC(=O)O)NC(=O)[C@H]([C@@H](C)O)NC(=O)[C@@H]2CSSC[C@@H]3NC(=O)[C@H](CC(C)C)NC(=O)[C@H](CC(N)=O)NC(=O)[C@H](CC(C)C)NC(=O)[C@H](CCCNC(=N)N)NC(=O)[C@H](Cc4ccc(O)cc4)NC(=O)[C@H](CCCCN)NC(=O)[C@H](CCSC)NC(=O)[C@H](CO)NC(=O)[C@H]([C@@H](C)O)NC(=O)[C@H](CCCNC(=N)N)NC(=O)[C@H](CSSC[C@H](NC(=O)[C@H]([C@@H](C)O)NC(=O)[C@H](CCCCN)NC(=O)[C@H](CCCNC(=N)N)NC3=O)C(=O)NCC(=O)N[C@@H](CO)C(=O)N[C@H](C(=O)O)CSSC[C@H](NC(=O)[C@@H](NC(=O)[C@@H](N)CCCNC(=N)N)[C@@H](C)O)C(=O)N[C@@H](CCCCN)C(=O)N[C@@H](CC(=O)O)C(=O)N[C@@H](CC(C)C)C(=O)N[C@@H]([C@@H](C)CC)C(=O)N3CCC[C@H]3C(=O)N[C@@H](C(C)C)C(=O)N[C@@H](CO)C(=O)N[C@@H](CCC(=O)O)C(=O)N2)NC(=O)[C@H](CCCNC(=N)N)NC1=O` the Ki was 0.0025 µM (Potassium voltage-gated channel subfamily A member 2 (KCNA2, Homo sapiens, UniProt P16389); ion current, inhibitor, two-electrode voltage clamp; oocytes).
`C#CCN(C)CCCOc1ccc(Cl)cc1Cl` has an IC50 of 0.045 µM (Maoa; enzyme activity, inhibitor, fluorescence).
